The values that follow come from ChEMBL document CHEMBL1157869, “Discovering some novel tetrahydroquinoline derivatives bearing the biologically active sulfonamide moiety as a new class of antitumor agents” (Eur J Med Chem, 2010).

In general, IC50 refers to the midpoint of a concentration-inhibition curve.

Assay [1] in a line: Antitumor activity against mouse EAC cells assessed as non viable cells at 100 ug/mL after 2 hrs by trypan blue exclusion test. The class given is functional, Ehrlich. The gist of the method: (§1)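 Cells came from the ascitic fluid of preinoculated female Swiss albino mice and were suspended in medium with glutamine, fetal calf serum and antibiotics. Compound from DMSO dilutions was added as 0.1 mL, equal to the stated µg level, to medium plus 0.1 mL cell suspension (2 × 10^6). After 2 h at 37 °C, the percentage of non-viable cells was counted by trypan blue exclusion.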

A short description of assay [2]: Antitumor activity against mouse EAC cells assessed as non viable cells at 50 ug/mL after 2 hrs by trypan blue exclusion test. In kind it is functional, Ehrlich. The procedure, abridged:
as §1

The nature of assay [3]: Antitumor activity against mouse EAC cells assessed as non viable cells at 25 ug/mL after 2 hrs by trypan blue exclusion test. In kind it is functional, Ehrlich. The gist of the method:
as §1

A short description of assay [4]: Antitumor activity against mouse EAC cells assessed as non viable cells at 10 ug/mL after 2 hrs by trypan blue exclusion test. In kind it is functional, Ehrlich. The procedure, abridged: as §1
Assay [5] in a line: Antitumor activity against mouse EAC cells assessed as non viable cells after 2 hrs by trypan blue exclusion test. The class given is functional, cell-based. Particulars: Ehrlich. The procedure, abridged: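 EAC cells were aspirated from the ascitic fluid of preinoculated female Swiss albino mice and suspended in medium containing glutamine, fetal calf serum, streptomycin and penicillin. Tubes received compound from DMSO dilutions (0.1 mL, corresponding to 100, 50, 25 or 10 µg) plus 0.1 mL cells and were held at 37 °C for 2 h. Non-viable cells were counted by trypan blue exclusion, and IC50 was read from the survival-versus-concentration curve.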

SMILES strings stand for the structures. ≈ marks a conversion by molar mass, not a printed value. Where only a bound is given, the exact number is not on record here.

In the case of `N#CC1=C(N)N(c2ccc(S(N)(=O)=O)cc2)C2=C(C(=O)CCC2)C1/C=C/c1ccccc1` (stereo not given), the Activity is 45% in assay [1], 40% in assay [2], 10% in assay [3] and 2% in assay [4]. Further, in assay [5], the half-inhibitory concentration (IC50) is > 100 µg/mL.
In the case of `Cc1ccc(C2C(C#N)=C(N)N(c3ccc(S(N)(=O)=O)cc3)C3=C2C(=O)CCC3)cc1` (stereo not given), the Activity came to 100% in assay [1], 50% in assay [2], 30% in assay [3] and 30% in assay [4]. In assay [5], the IC50 worked out at 50 µg/mL (≈ 115 µM).
Regarding `N#CC1=C(N)N(c2ccc(S(N)(=O)=O)cc2)C2=C(C(=O)CCC2)C1c1ccc(O)cc1` (stereo not given), the Activity in assay [1] came to 100%; in assay [2] it was 100%; in assay [3] it was 95%; in assay [4] it was 90%. Besides, in assay [5], the 50% inhibitory concentration (IC50) came out at 3 µg/mL (≈ 6.87 µM).
Consider `COc1ccccc1C1C(C#N)=C(N)N(c2ccc(S(N)(=O)=O)cc2)C2=C1C(=O)CCC2` (stereo not given), for which the Activity in assay [1], in assay [2], in assay [3] and in assay [4] was 0% in each case. In addition, the IC50 in assay [5] is > 100 µg/mL.
For the compound `N#CC1=C(N)N(c2ccc(S(N)(=O)=O)cc2)C2=C(C(=O)CCC2)C1c1ccccc1` (stereo not given), the Activity is reported as 40% in assay [1], 40% in assay [2], 30% in assay [3] and 10% in assay [4]. In addition, the IC50 in assay [5] is > 100 µg/mL.
On to `Cc1ccc(C2C(C#N)=C(N)N(c3ccc(S(N)(=O)=O)cc3)C3=C2C(=O)CCC3)o1` (stereo not given), for which the Activity in assay [1] was 45%; in assay [2], 40%; in assay [3] it was 10%; in assay [4], 2%. For the same compound, the 50% inhibitory concentration (IC50) in assay [5] was > 100 µg/mL.
With `N#CC1=C(N)N(c2ccc(S(N)(=O)=O)cc2)C2=C(C(=O)CCC2)C1c1cccs1` (stereo not given), the Activity is 100% in assay [1], 88% in assay [2], 80% in assay [3] and 70% in assay [4]. Also, the IC50 in assay [5] was found to be 5 µg/mL (≈ 11.7 µM).
For `COc1ccc(C2C(C#N)=C(N)N(c3ccc(S(N)(=O)=O)cc3)C3=C2C(=O)CCC3)c2ccccc12` (stereo not given), in that order: 90%, 30%, 10%, 10% and 70 µg/mL (≈ 140 µM).
The matching figures for `N#CC1=C(N)N(c2ccc(S(N)(=O)=O)cc2)C2=C(C(=O)CCC2)C1c1ccco1` (stereo not given): 10%, 5%, 0%, 0% and > 100 µg/mL.
For `COc1ccc(C2C(C#N)=C(N)N(c3ccc(S(N)(=O)=O)cc3)C3=C2C(=O)CCC3)cc1` (stereo not given), in that order: 100%, 90%, 50%, 30% and 25 µg/mL (≈ 55.5 µM).
Take `N#CC1=C(N)N(c2ccc(S(N)(=O)=O)cc2)C2=C(C(=O)CCC2)C1c1ccc([N+](=O)[O-])cc1` (stereo not given): the Activity in assay [1] was 100%; in assay [2], 95%; in assay [3], 80%; in assay [4] it was 85%. Further, the half-maximal inhibitory concentration (IC50) in assay [5] is 2.5 µg/mL (≈ 5.37 µM).
The matching figures for `COc1cc(OC)c(C2C(C#N)=C(N)N(c3ccc(S(N)(=O)=O)cc3)C3=C2C(=O)CCC3)cc1OC` (stereo not given): 100%, 100%, 72%, 40% and 12 µg/mL (≈ 23.5 µM).
For `CCOc1cc(C2C(C#N)=C(N)N(c3ccc(S(N)(=O)=O)cc3)C3=C2C(=O)CCC3)ccc1OC` (stereo not given), in that order: 100%, 70%, 60%, 50% and 10 µg/mL (≈ 20.2 µM).
For `COc1cc(C2C(C#N)=C(N)N(c3ccc(S(N)(=O)=O)cc3)C3=C2C(=O)CCC3)ccc1O` (stereo not given), in that order: 100%, 90%, 50%, 0% and 25 µg/mL (≈ 53.6 µM).
Regarding `N#CC1=C(N)N(c2ccc(S(N)(=O)=O)cc2)C2=C(C(=O)CCC2)C1c1cccc([N+](=O)[O-])c1` (stereo not given), the Activity in assay [1] was found to be 71%; in assay [2], 73%; in assay [3], 50%; in assay [4], 42%. Further, in assay [5], the IC50 stood at 25 µg/mL (≈ 53.7 µM).
For `N#CC1=C(N)N(c2ccc(S(N)(=O)=O)cc2)C2=C(C(=O)CCC2)C1c1c(O)ccc2ccccc12` (stereo not given), in that order: 15%, 5%, 0%, 0% and > 100 µg/mL.
As for `COc1ccc2ccccc2c1C1C(C#N)=C(N)N(c2ccc(S(N)(=O)=O)cc2)C2=C1C(=O)CCC2` (stereo not given), the Activity in assay [1] was 80%; in assay [2] it was 70%; in assay [3], 62%; in assay [4] it was 40%. The IC50 in assay [5] worked out at 12.5 µg/mL (≈ 25 µM).
For `N#CC1=C(N)N(c2ccc(S(N)(=O)=O)cc2)C2=C(C(=O)CCC2)C1c1ccc(Cl)cc1Cl` (stereo not given), in that order: 95%, 65%, 50%, 40% and 25 µg/mL (≈ 51.1 µM).
Take `COc1cccc2c1C(=O)c1c(O)c3c(c(O)c1C2=O)C[C@@](O)(C(=O)CO)C[C@@H]3O[C@H]1C[C@H](N)[C@H](O)[C@H](C)O1` [DOXORUBICIN]: the Activity in assay [1] is reported as 100%; in assay [2] it was 60%; in assay [3], 39%; in assay [4], 20%. Also, the IC50 in assay [5] worked out at 37.5 µg/mL (≈ 69 µM).
